Columns and labels:
Assay type in all cases: functional
[1] = system: MDA-MB-468; experiment: Cytotoxicity against human MDA-MB-468 cells assessed as cell growth at 0.01 uM after 48 hrs by sulforhodamine B assay; settings: MDA-MB-468, 48 h, read-out: Activity
[2] = system: COLO 205; experiment: Cytotoxicity against human COLO205 cells assessed as cell growth at 0.1 uM after 48 hrs by sulforhodamine B assay; settings: COLO 205, 48 h, read-out: Activity
Outline: (§1)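 NCI-60 five-dose screen. Cells were grown in RPMI 1640 with 5% FBS and 2 mM L-glutamine and preincubated 24 h. Compound (DMSO stock) was tested at 0.01, 0.1, 1, 10 and 100 µM for 48 h at 37 °C. Cells were fixed in situ with cold TCA (final 10%) and stained with 0.4% SRB. A515 was read, and percent growth was calculated against time-zero and control plates.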

[3] = system: SNB-19; experiment: Cytotoxicity against human SNB19 cells assessed as cell growth at 0.1 uM after 48 hrs by sulforhodamine B assay; settings: SNB-19, 48 h, read-out: Activity
[4] = system: RXF 393; experiment: Cytotoxicity against human RXF393 cells assessed as cell growth at 0.1 uM after 48 hrs by sulforhodamine B assay; settings: RXF 393, 48 h, read-out: Activity
[5] = system: KM12; experiment: Cytotoxicity against human KM12 cells assessed as cell growth at 100 uM after 48 hrs by sulforhodamine B assay; settings: KM12, 48 h, read-out: Activity
[6] = system: SW-620; experiment: Cytotoxicity against human SW620 cells assessed as cell growth at 100 uM after 48 hrs by sulforhodamine B assay; settings: SW-620, 48 h, read-out: Activity
[7] = system: SF-268; experiment: Cytotoxicity against human SF268 cells assessed as cell growth at 100 uM after 48 hrs by sulforhodamine B assay; settings: SF-268, 48 h, read-out: Activity
[8] = system: SNB-19; experiment: Cytotoxicity against human SNB19 cells assessed as cell growth at 100 uM after 48 hrs by sulforhodamine B assay; settings: SNB-19, 48 h, read-out: Activity
[9] = system: UO-31; experiment: Cytotoxicity against human UO31 cells assessed as cell growth at 100 uM after 48 hrs by sulforhodamine B assay; settings: UO-31, 48 h, read-out: Activity
[10] = system: TK-10; experiment: Cytotoxicity against human TK10 cells assessed as cell growth at 0.1 uM after 48 hrs by sulforhodamine B assay; settings: TK-10, 48 h, read-out: Activity
[11] = system: BT-549; experiment: Cytotoxicity against human BT549 cells assessed as cell growth at 100 uM after 48 hrs by sulforhodamine B assay; settings: BT-549, 48 h, read-out: Activity; outline: as §1
[12] = system: MDA-MB-468; experiment: Cytotoxicity against human MDA-MB-468 cells assessed as cell growth at 100 uM after 48 hrs by sulforhodamine B assay; settings: MDA-MB-468, 48 h, read-out: Activity
[13] = system: UACC-62; experiment: Cytotoxicity against human UACC62 cells assessed as cell growth at 1 uM after 48 hrs by sulforhodamine B assay; settings: UACC-62, 48 h, read-out: Activity
[14] = system: CCRF-CEM; experiment: Cytotoxicity against human CCRF-CEM cells assessed as cell growth at 10 uM after 48 hrs by sulforhodamine B assay; settings: read-out: Activity
Outline: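 CCRF-CEM suspension leukemia cells in RPMI 1640 with 5% FBS and 2 mM L-glutamine, plated 24 h before dosing. Five concentrations (0.01–100 µM) were applied from a DMSO stock for 48 h at 37 °C. Settled cells were fixed with 80% TCA (final 16%) and stained with SRB, with read-out at 515 nm. Percent growth was derived from time-zero and control absorbances.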

[15] = system: SF-539; experiment: Cytotoxicity against human SF539 cells assessed as cell growth at 10 uM after 48 hrs by sulforhodamine B assay; settings: SF-539, 48 h, read-out: Activity
[16] = system: SNB-19; experiment: Cytotoxicity against human SNB19 cells assessed as cell growth at 10 uM after 48 hrs by sulforhodamine B assay; settings: SNB-19, 48 h, read-out: Activity
[17] = system: 786-0; experiment: Cytotoxicity against human 786-0 cells assessed as cell growth at 10 uM after 48 hrs by sulforhodamine B assay; settings: 786-0, 48 h, read-out: Activity; outline: as §1
[18] = system: A498; experiment: Cytotoxicity against human A498 cells assessed as cell growth at 10 uM after 48 hrs by sulforhodamine B assay; settings: A498, 48 h, read-out: Activity; outline: as §1
[19] = system: TK-10; experiment: Cytotoxicity against human TK10 cells assessed as cell growth at 10 '-5 M after 48 hrs by sulforhodamine B assay; settings: TK-10, 48 h, read-out: Activity
[20] = system: HL-60(TB); experiment: Growth inhibition of human HL-60(TB) cells after 48 hrs by sulforhodamine B assay; settings: HL-60, 48 h; for CC50: read-out: LC50 (the source's name)
Outline: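 HL-60(TB) suspension cells in RPMI 1640 with 5% FBS and 2 mM L-glutamine were treated for 48 h at five concentrations (0.01–100 µM). Settled cells were fixed with 16% TCA (final), SRB-stained and read at 515 nm. GI50 was the concentration giving (Ti−Tz)/(C−Tz)×100 = 50 from log concentration–growth curves, expressed as ">" if not reached at the top concentration.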

[21] = system: HCT-15; experiment: Growth inhibition of human HCT15 cells after 48 hrs by sulforhodamine B assay; settings: HCT-15, 48 h
Outline: (§2)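 Adherent NCI-60 lines were grown in RPMI 1640 with 5% FBS and 2 mM L-glutamine, plated at 5000–40,000 cells/well and preincubated 24 h. They were then exposed to five concentrations (0.01–100 µM, from a DMSO stock) for 48 h at 37 °C, 5% CO2. Cells were fixed with cold TCA (10% final, 60 min, 4 °C) and stained with 0.4% SRB. Dye was solubilized in 10 mM Tris base and A515 read. GI50 was derived from time-zero, control and treated absorbances.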

[22] = system: SF-539; experiment: Growth inhibition of human SF539 cells after 48 hrs by sulforhodamine B assay; settings: SF-539, 48 h; outline: as §2
[23] = system: U-251; experiment: Growth inhibition of human U251 cells after 48 hrs by sulforhodamine B assay; settings: U-251, 48 h; outline: as §2
[24] = system: SK-MEL-28; experiment: Growth inhibition of human SK-MEL-28 cells after 48 hrs by sulforhodamine B assay; settings: SK-MEL-28, 48 h; outline: as §2
[25] = system: OVCAR-5; experiment: Growth inhibition of human OVCAR5 cells after 48 hrs by sulforhodamine B assay; settings: OVCAR-5, 48 h; outline: as §2
[26] = system: T47D; experiment: Growth inhibition of human T47D cells after 48 hrs by sulforhodamine B assay; outline: as §2
[27] = system: OVCAR-3; experiment: Cytotoxicity against human OVCAR3 cells assessed as cell growth at 0.01 uM after 48 hrs by sulforhodamine B assay; settings: OVCAR-3, 48 h, read-out: Activity

Structure (SMILES)	growth at 0.01 µM [1] [%]	growth at 0.1 µM [2] [%]	growth at 0.1 µM [3] [%]	growth at 0.1 µM [4] [%]	growth at 100 µM [5] [%]	growth at 100 µM [6] [%]	growth at 100 µM [7] [%]	growth at 100 µM [8] [%]	growth at 100 µM [9] [%]	growth at 0.1 µM [10] [%]	growth at 100 µM [11] [%]	growth at 100 µM [12] [%]	growth at 1 µM [13] [%]	growth at 10 µM [14] [%]	growth at 10 µM [15] [%]	growth at 10 µM [16] [%]	growth at 10 µM [17] [%]	growth at 10 µM [18] [%]	growth at 10 µM [19] [%]	TGI [20] [µM]	other results
Cc1ccc2nc(Nc3c(C)cccc3C)sc2c1	88	112	87	85	48	45	34	30	80	94	73	27	52	58	57	47	56	-1	61.3	> 100	CC50 [20]: > 100 µM; GI50 [21]: 0.92 µM; LC50 [21]: > 100 µM; TGI [21]: > 100 µM; GI50 [22]: 66.8 µM; LC50 [22]: > 100 µM; TGI [22]: > 100 µM; GI50 [23]: 25.4 µM; LC50 [23]: > 100 µM; TGI [23]: > 100 µM; LC50 [24]: > 100 µM; TGI [24]: > 100 µM; GI50 [25]: > 100 µM; LC50 [25]: > 100 µM; TGI [25]: > 100 µM; GI50 [26]: 54.8 µM; LC50 (concentration giving 50% net cell kill) [26]: > 100 µM; TGI [26]: > 100 µM; growth at 0.01 µM [27]: 101%
Clc1cccc(Cl)c1Nc1nc2cccc(Cl)c2s1	89	94	90	73	-98	-82	-56	-63	-62	94	-48	-59	51	-34	-81	-74	-93	-97	-35.7	3.75	GI50 [20]: 1.32 µM; CC50 [20]: 20.6 µM; GI50 [21]: 1.16 µM; LC50 [21]: 5.69 µM; TGI [21]: 2.57 µM; GI50 [22]: 1.48 µM; LC50 [22]: 6.4 µM; TGI [22]: 3.08 µM; GI50 [23]: 1.31 µM; TGI [23]: 2.79 µM; GI50 [24]: 1.46 µM; LC50 [24]: 6.02 µM; TGI [24]: 2.96 µM; GI50 [25]: 1.48 µM; LC50 [25]: 5.61 µM; TGI [25]: 2.88 µM; GI50 [26]: 0.841 µM; LC50 (concentration giving 50% net cell kill) [26]: 5.08 µM; TGI [26]: 2.18 µM; growth at 0.01 µM [27]: 98%
